Measured values published in ChEMBL document CHEMBL1132157 (J Med Chem, 1999).

Experiments:
[1] = biological target: T1, 5-hydroxytryptamine receptor 1B (Homo sapiens, UniProt P28222); test: Binding affinity at cloned human 5-hydroxytryptamine 1B receptor stably expressed in CHO cells by [3H]5-HT displacement.; type: cell-based
[2] = biological target: T2, 5-hydroxytryptamine receptor 1D (Homo sapiens, UniProt P28221); test: Maximum stimulation of [35S]GTP-gamma-S, binding in CHO cells expressing human 5-HT-1d relative to 5-HT; type: functional, cell-based
Method in brief: (§1)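 Membranes from thawed CHO cells with human 5-HT1D, prepared in ice-cold 20 mM Hepes/EDTA at pH 7.4, spun at 40000g. Assay buffer: 100 mM NaCl, 10 mM MgCl2, 0.1% ascorbate, 10 μM pargyline. GDP 100 μM plus drug, 20 min at 30 °C, then ice 15 min. Then 100 pM [35S]GTPγS, 30 min at 30 °C, filtration. Emax is taken as % of maximal 5-HT response; duplicates, 2–5 occasions.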

[3] = biological target: T2, 5-hydroxytryptamine receptor 1D; test: Agonist-induced [35S]- GTPgammaS binding in CHO cells stably transfected with 5-hydroxytryptamine 1D receptor; type: cell-based; method in brief: as §1
[4] = Ratio of IC50 for human 5-HT1B to human 5-HT1D receptors
[5] = biological target: T2, 5-hydroxytryptamine receptor 1D; test: Binding affinity at human cloned 5-hydroxytryptamine 1D receptor stably expressed in CHO cells by [3H]5-HT displacement.; type: cell-based
Method in brief: (§2)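 Membranes from thawed CHO cells with human 5-HT1B or 5-HT1D, washed in 50 mM Tris-HCl pH 7.7, preincubated 10 min at 37 °C to remove endogenous 5-HT. Buffer holds 0.1% ascorbate, 10 μM pargyline and 4 mM CaCl2. Uses 2.0 nM [3H]5-HT, 30 min at 37 °C; 10 μM 5-HT defines nonspecific binding. Filtration; IC50 by nonlinear regression; duplicates, 2–5 occasions.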

[6] = biological target: T1, 5-hydroxytryptamine receptor 1B; test: Displacement of [3H]5-HT binding to cloned 5-hydroxytryptamine 1B receptor stably expressed in CHO cells; type: cell-based; method in brief: as §2
[7] = biological target: T2, 5-hydroxytryptamine receptor 1D; test: Displacement of [3H]5-HT binding to cloned human 5-hydroxytryptamine 1D receptor stably expressed in CHO cells; type: cell-based; method in brief: as §2
[8] = biological target: 5-hydroxytryptamine receptor 5A (Homo sapiens, UniProt P47898); test: Compound was tested for the displacement of [3H]5-HT binding to cloned human 5-hydroxytryptamine 5A receptor stably expressed in CHO cells; type: cell-based
[9] = biological target: 5-hydroxytryptamine receptor 2A (Homo sapiens, UniProt P28223); test: Compound was tested for the displacement of [3H]5-HT binding to cloned human 5-hydroxytryptamine 2A receptor stably expressed in CHO cells; type: cell-based
[10] = biological target: 5-hydroxytryptamine receptor 1E (Homo sapiens, UniProt P28566); test: Compound was tested for the displacement of [3H]5-HT binding to cloned human 5-hydroxytryptamine 1E receptor stably expressed in CHO cells; type: cell-based
[11] = biological target: T3, 5-hydroxytryptamine receptor 1A (Homo sapiens, UniProt P08908); test: Compound was tested for the displacement of [3H]5-HT binding to cloned 5-hydroxytryptamine 1A receptor stably expressed in CHO cells; type: cell-based
T3 sequence (P08908 whole entry): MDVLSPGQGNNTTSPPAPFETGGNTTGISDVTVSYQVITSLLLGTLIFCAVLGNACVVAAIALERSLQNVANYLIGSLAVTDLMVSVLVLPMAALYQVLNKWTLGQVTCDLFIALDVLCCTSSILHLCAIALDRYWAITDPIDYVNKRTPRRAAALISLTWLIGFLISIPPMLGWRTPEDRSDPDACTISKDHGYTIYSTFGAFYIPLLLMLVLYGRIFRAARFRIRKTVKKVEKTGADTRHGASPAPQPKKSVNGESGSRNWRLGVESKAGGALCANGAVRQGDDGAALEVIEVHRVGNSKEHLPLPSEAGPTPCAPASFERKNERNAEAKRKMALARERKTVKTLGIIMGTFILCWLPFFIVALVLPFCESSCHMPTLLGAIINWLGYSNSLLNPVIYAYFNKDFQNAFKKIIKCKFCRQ

[12] = biological target: 5-hydroxytryptamine receptor 6 (Rattus norvegicus, UniProt P31388); test: Compound was tested for the displacement of [3H]5-HT binding to cloned rat 5-hydroxytryptamine 6 receptor stably expressed in CHO cells; type: cell-based
[13] = biological target: 5-hydroxytryptamine receptor 7 (Rattus norvegicus, UniProt P32305); test: Compound was tested for the displacement of [3H]5-HT binding to cloned rat 5-hydroxytryptamine 7 receptor stably expressed in CHO cells; type: cell-based
[14] = biological target: T4, 5-hydroxytryptamine receptor 1F (Homo sapiens, UniProt P30939); test: Compound was tested for the displacement of [3H]5-HT binding to cloned human 5-hydroxytryptamine 1F receptor stably expressed in CHO cells; type: cell-based
T4 sequence (P30939 whole entry): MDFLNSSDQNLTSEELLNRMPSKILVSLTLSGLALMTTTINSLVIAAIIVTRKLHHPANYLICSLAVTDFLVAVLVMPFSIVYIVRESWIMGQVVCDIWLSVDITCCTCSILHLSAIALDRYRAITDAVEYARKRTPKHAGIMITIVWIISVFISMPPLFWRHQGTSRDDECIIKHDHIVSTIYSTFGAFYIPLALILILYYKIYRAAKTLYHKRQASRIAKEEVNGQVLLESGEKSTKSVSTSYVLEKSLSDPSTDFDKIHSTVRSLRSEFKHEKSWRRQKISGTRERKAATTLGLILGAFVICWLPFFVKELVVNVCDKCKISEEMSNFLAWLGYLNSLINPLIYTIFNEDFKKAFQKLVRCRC

T2 sequence (P28221 whole entry): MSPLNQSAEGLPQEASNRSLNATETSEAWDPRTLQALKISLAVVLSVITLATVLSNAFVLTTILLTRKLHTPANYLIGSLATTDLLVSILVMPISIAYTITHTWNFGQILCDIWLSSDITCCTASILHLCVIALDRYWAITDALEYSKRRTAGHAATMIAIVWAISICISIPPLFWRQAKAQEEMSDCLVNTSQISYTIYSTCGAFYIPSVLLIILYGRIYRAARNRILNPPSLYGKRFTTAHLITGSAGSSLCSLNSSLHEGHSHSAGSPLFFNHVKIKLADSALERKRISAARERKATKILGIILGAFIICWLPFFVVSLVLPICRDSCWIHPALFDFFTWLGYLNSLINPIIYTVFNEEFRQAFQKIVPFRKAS
T1 sequence (P28222 whole entry): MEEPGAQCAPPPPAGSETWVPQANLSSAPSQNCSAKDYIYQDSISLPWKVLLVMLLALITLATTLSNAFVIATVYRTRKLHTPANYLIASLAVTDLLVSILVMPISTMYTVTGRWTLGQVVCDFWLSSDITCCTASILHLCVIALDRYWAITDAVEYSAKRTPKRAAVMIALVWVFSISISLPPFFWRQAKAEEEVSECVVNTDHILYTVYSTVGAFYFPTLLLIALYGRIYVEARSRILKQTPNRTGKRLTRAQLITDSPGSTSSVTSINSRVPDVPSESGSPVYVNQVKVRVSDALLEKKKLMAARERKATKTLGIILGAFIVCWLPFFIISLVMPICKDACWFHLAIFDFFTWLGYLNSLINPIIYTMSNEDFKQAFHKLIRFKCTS
Sequence of 5-hydroxytryptamine receptor 6 (P31388 whole entry): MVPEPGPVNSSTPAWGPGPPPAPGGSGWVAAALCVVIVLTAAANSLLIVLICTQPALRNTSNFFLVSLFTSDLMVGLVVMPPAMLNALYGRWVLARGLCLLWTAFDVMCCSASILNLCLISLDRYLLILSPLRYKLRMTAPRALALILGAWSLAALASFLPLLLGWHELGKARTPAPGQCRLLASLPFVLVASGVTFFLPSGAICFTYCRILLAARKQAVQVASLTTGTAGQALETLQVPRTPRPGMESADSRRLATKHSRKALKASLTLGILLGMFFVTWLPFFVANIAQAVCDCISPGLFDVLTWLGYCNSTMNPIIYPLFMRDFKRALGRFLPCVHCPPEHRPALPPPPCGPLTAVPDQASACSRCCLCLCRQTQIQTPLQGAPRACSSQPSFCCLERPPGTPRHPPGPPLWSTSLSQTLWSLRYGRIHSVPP
Sequence of 5-hydroxytryptamine receptor 2A (P28223 whole entry): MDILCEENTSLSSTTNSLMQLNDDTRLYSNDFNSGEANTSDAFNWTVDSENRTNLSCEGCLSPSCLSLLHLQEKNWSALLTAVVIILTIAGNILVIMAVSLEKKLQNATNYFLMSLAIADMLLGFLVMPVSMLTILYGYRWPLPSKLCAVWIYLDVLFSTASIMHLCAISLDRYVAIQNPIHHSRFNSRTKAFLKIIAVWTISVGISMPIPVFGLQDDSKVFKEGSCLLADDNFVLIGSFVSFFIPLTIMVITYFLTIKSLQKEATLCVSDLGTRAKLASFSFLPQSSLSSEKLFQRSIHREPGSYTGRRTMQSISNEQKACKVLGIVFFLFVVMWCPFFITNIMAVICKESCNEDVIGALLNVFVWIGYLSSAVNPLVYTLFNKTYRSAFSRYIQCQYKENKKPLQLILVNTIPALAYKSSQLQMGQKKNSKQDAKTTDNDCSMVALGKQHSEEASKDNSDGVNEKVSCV
Sequence of 5-hydroxytryptamine receptor 1E (P28566 whole entry): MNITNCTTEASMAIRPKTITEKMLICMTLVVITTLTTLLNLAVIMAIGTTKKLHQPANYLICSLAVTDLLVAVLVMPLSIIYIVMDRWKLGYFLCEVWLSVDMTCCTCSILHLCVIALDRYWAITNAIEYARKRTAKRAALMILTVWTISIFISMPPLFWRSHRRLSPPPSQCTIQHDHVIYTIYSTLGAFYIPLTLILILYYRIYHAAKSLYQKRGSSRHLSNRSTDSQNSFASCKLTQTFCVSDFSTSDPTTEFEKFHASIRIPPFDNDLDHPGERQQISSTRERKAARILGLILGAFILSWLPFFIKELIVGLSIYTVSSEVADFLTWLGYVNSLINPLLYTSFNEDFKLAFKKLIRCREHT
Sequence of 5-hydroxytryptamine receptor 7 (P32305 whole entry): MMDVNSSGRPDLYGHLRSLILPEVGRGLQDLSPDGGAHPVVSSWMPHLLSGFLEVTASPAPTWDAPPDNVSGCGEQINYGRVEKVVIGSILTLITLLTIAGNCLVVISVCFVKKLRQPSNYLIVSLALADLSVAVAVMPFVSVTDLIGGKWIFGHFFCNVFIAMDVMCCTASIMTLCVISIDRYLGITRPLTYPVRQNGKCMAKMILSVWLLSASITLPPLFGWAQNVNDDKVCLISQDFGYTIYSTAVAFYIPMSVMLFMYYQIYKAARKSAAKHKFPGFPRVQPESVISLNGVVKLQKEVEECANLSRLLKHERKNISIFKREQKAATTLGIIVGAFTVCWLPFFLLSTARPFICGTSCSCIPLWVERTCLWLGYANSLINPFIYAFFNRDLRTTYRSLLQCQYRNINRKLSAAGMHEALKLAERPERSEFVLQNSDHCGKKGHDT
Sequence of 5-hydroxytryptamine receptor 5A (P47898 whole entry): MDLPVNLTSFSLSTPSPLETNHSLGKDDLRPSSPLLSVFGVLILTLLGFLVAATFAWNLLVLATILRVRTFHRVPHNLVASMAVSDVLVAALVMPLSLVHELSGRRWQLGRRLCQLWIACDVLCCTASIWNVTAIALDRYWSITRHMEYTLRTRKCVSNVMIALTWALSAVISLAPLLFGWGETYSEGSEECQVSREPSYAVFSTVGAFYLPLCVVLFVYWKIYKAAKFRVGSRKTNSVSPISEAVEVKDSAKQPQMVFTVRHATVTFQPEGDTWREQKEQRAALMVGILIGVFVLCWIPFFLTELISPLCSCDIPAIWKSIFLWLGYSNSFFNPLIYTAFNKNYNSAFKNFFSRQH

SMILES	IC50 [1]	Efficacy [2]	EC50 [3]	Selectivity [4]	IC50 [5]	IC50 [6]	IC50 [7]	other results
C[C@H](Cc1ccccc1)NC1CCN(CCCc2c[nH]c3ccc(-n4cnnc4)cc23)CC1	170 nM	71%	6.8 nM	31	5.5 nM			
COC[C@H](NC1CCN(CCCc2c[nH]c3ccc(-n4cnnc4)cc23)CC1)c1ccccc1	210 nM	93%	0.9 nM	70	3 nM			
OCCC(NC1CCN(CCCc2c[nH]c3ccc(-n4cnnc4)cc23)CC1)c1ccccc1 (stereo not given)	150 nM	100%	5.1 nM	27	5.5 nM			
C[C@@H](NC1CCN(CCCc2c[nH]c3ccc(-n4cnnc4)cc23)CC1)C(=O)Nc1ccccc1	85 nM	61%	15 nM	11	7.6 nM			
CN(C1CCN(CCCc2c[nH]c3ccc(-n4cnnc4)cc23)CC1)[C@H](CO)c1ccccc1	71 nM			17	4.3 nM			
CC(CO)(NC1CCN(CCCc2c[nH]c3ccc(-n4cnnc4)cc23)CC1)c1ccccc1 (stereo not given)	98 nM	59%	3.4 nM	19	5.2 nM			
CC(=O)Nc1ccc([C@@H](C)NC2CCN(CCCc3c[nH]c4ccc(-n5cnnc5)cc34)CC2)cc1	350 nM			12	29 nM			
C[C@H](NC1CCN(CCCc2c[nH]c3ccc(-n4cnnc4)cc23)CC1)c1ccccc1	95 nM	76%	12 nM	160	0.6 nM			
C[C@@H](NC1CCN(CCCc2c[nH]c3ccc(-n4cncn4)cc23)CC1)c1ccccc1		69%	18 nM	23		420 nM	18 nM	
C[C@@H](NC1CCN(CCCc2c[nH]c3ccc(-n4cnnc4)cc23)CC1)[C@H](O)c1ccccc1	200 nM	76%	15 nM	18	11 nM			
OC[C@@H](Cc1ccccc1)NC1CCN(CCCc2c[nH]c3ccc(-n4cnnc4)cc23)CC1	100 nM	74%	14 nM	12	8.3 nM			
C[C@@H](NC1CCN(CCCc2c[nH]c3ccc(-n4cnnc4)cc23)CC1)[C@@H](O)c1ccccc1	210 nM			18	12 nM			
CC(=O)Nc1ccc([C@H](C)NCC2CCN(CCCc3c[nH]c4ccc(-n5cnnc5)cc34)CC2)cc1		99%	3 nM	16		9.3 nM	0.6 nM	
CC(NC1CCN(CCCc2c[nH]c3ccc(-n4cnnc4)cc23)CC1)c1ccc(F)cc1 (stereo not given)	230 nM	99%	0.5 nM	120	1.9 nM			
OC[C@H](Cc1ccccc1)NC1CCN(CCCc2c[nH]c3ccc(-n4cnnc4)cc23)CC1	140 nM	76%	3.6 nM	67	2.1 nM			
c1cc(CNC2CCN(CCCc3c[nH]c4ccc(-n5cnnc5)cc34)CC2)ccn1		80%	13 nM	5.8		140 nM	24 nM	
CN(Cc1ccsc1)C1CCN(CCCc2c[nH]c3ccc(-n4cnnc4)cc23)CC1		93%	4.2 nM	23		35 nM	1.5 nM	
CC#CCN(C)C1CCN(CCCc2c[nH]c3ccc(-n4cnnc4)cc23)CC1	81 nM			8.3	9.8 nM			
NC(=O)OC[C@H](NC1CCN(CCCc2c[nH]c3ccc(-n4cnnc4)cc23)CC1)c1ccccc1	120 nM	73%	9.3 nM	26	4.7 nM			
c1cc(CNC2CCN(CCCc3c[nH]c4ccc(-n5cnnc5)cc34)CC2)co1		65%	7.1 nM	17		78 nM	4.5 nM	
O=S(=O)(NCC1CCN(CCCc2c[nH]c3ccc(-n4cnnc4)cc23)CC1)c1ccccc1		73%	12 nM	10		60 nM	6.2 nM	
O=C1N[C@@H](Cc2ccc3[nH]cc(CCCN4CCC(N[C@@H](CO)c5ccccc5)CC4)c3c2)CO1		83%	6 nM	73		460 nM	6.3 nM	
OC[C@@H](NC1CCN(CCCc2c[nH]c3ccc(-n4cnnc4)cc23)CC1)c1ccccc1	160 nM	67%	2.6 nM	46	3.5 nM			
c1ccc(C2CCCCN2C2CCN(CCCc3c[nH]c4ccc(-n5cnnc5)cc34)CC2)cc1 (stereo not given)		65%	4.7 nM	220		410 nM	1.9 nM	
CN(C1CCN(CCCc2c[nH]c3ccc(-n4cnnc4)cc23)CC1)[C@@H](CO)c1ccccc1	210 nM	82%	10 nM	47	4.5 nM			
COC[C@H](NC1CCN(CCCc2c[nH]c3ccc(Cn4cncn4)cc23)CC1)c1ccc(F)cc1		89%	8.9 nM	240		1200 nM	5 nM	
CS(=O)(=O)NC[C@H](NC1CCN(CCCc2c[nH]c3ccc(-n4cnnc4)cc23)CC1)c1ccccc1	78 nM			5.2	15 nM			
OC[C@H](NC1CCN(CCCc2c[nH]c3ccc(-n4cnnc4)cc23)CC1)c1ccc(F)cc1			0.8 nM	170		150 nM		IC50 [8]: > 10000 nM; IC50 [9]: 1100 nM; IC50 [10]: > 10000 nM; IC50 [11]: 66 nM; IC50 [12]: > 10000 nM; IC50 [13]: 540 nM; IC50 [14]: > 10000 nM
